Experimental data published in ChEMBL document CHEMBL1147788, “Design, synthesis, and preliminary biological evaluation of 2,3-dihydro-3-hydroxymethyl-1,4-benzoxazine derivatives” (2006).
The source made the active and inactive calls. The calls are words filed in the database; no cut-off is given here.

What was measured:
[1] = test system: A549; experiment: Antiproliferative activity against human A549 cell line at 200 uM after 48 hrs by MTT assay; format: functional, cell-based
How it was run: (§1)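 A549 cells grown in medium with or without compound at 50–400 µM for 24 and 48 h; viability read by MTT assay and expressed as percent of vehicle (DMSO) control. Means ± SE of three independent experiments; significance tested against control.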

[2] = test system: A549; experiment: Antiproliferative activity against human A549 cell line at 400 uM after 48 hrs by MTT assay; format: functional, cell-based; how it was run: as §1
[3] = test system: HUVEC; experiment: Induction of HUVEC cell line apoptosis at 25 uM; format: functional, cell-based; conditions: Homo sapiens
How it was run: (§2)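 HUVECs in MCDB131 with 10% fetal calf serum and […] bFGF, passages 10–20. Apoptosis induced by growth-factor deprivation. Cells cultured with or without compound at 25–200 µM for 24 and 48 h. Means ± SE of three independent experiments versus control.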

[4] = test system: HUVEC; experiment: Induction of HUVEC cell line apoptosis at 50 uM; format: functional, cell-based; conditions: Homo sapiens; how it was run: as §2
[5] = test system: HUVEC; experiment: Induction of HUVEC cell line apoptosis at 100 uM; format: functional, cell-based; conditions: Homo sapiens; how it was run: as §2
[6] = test system: HUVEC; experiment: Induction of HUVEC cell line apoptosis at 200 uM; format: functional, cell-based; conditions: Homo sapiens; how it was run: as §2
[7] = test system: A549; experiment: Antiproliferative activity against human A549 cell line by MTT assay; format: functional, cell-based; how it was run: as §1
[8] = test system: HUVEC; experiment: Inhibition of HUVEC cell line apoptosis at 50 uM; format: functional, cell-based; conditions: Homo sapiens; how it was run: as §2
[9] = test system: HUVEC; experiment: Inhibition of HUVEC cell line apoptosis at 100 uM; format: functional, cell-based; conditions: Homo sapiens; how it was run: as §2
[10] = test system: HUVEC; experiment: Inhibition of HUVEC cell line apoptosis at 200 uM; format: functional, cell-based; conditions: Homo sapiens; how it was run: as §2
[11] = test system: A549; experiment: Decrease in viability of human A549 cell line at 200 uM after 48 hrs relative to control by MTT assay; format: functional; how it was run: as §1
[12] = test system: A549; experiment: Decrease in viability of human A549 cell line at 400 uM after 24 hrs relative to control by MTT assay; format: functional; how it was run: as §1
[13] = test system: A549; experiment: Decrease in viability of human A549 cell line at 400 uM after 48 hrs relative to control by MTT assay; format: functional; how it was run: as §1
[14] = test system: A549; experiment: Decrease in viability of human A549 cell line at 200 uM after 24 hrs relative to control by MTT assay; format: functional, cell-based; how it was run: as §1
[15] = test system: A549; experiment: Antiproliferative activity against human A549 cell line at 400 uM after 24 hrs by MTT assay; format: functional, cell-based; how it was run: as §1
[16] = test system: A549; experiment: Decrease in viability of human A549 cell line at 50 uM after 48 hrs relative to control by MTT assay; format: functional, cell-based; how it was run: as §1

With OCC1COc2ccc(Cl)cc2N1 (stereo unspecified) the Activity [1] was “Active”, the Activity [2] was “Active” and the Activity [3] was “Active”. For the same compound, the Activity [4] was “Active”, the Activity [5] was “Active” and the Activity [6] was “Active”.
With Nc1ccc2c(c1)NC(CO)CO2 (stereo unspecified) the Activity [7] was “inactive”, the Activity [8] was “Active” and the Activity [9] was “Active”. The Activity [10] was “Active”.
With CC(C)(C)c1ccc2c(c1)NC(CO)CO2 (stereo unspecified) the Activity [11] was 72.6%, the Activity [3] was “Active” and the Activity [4] was “Active”. For the same compound, the Activity [5] was “Active”, the Activity [6] was “Active” and the Activity [12] was 77.8%. It also gave an Activity [13] of 59.5%.
For OCC1COc2c(Cl)cccc2N1 (stereo unspecified), the Activity [7] was “inactive”, the Activity [3] was “Active” and the Activity [4] was “Active”. For the same compound, the Activity [5] was “Active” and the Activity [6] was “Active”.
In the case of OCC1COc2ccccc2N1 (stereo unspecified), the Activity [7] is reported as “inactive”, the Activity [3] is reported as “Active” and the Activity [4] is reported as “Active”. The Activity [5] was “Active” and the Activity [6] was “Active”.
OCC1COc2c(Cl)cc(Cl)cc2N1 (stereo unspecified) was tested, and the Activity [14] was “Active”, the Activity [15] was “Active” and the Activity [11] was “Active”. For the same compound, the Activity [2] was “Active”, the Activity [16] was “Active” and the Activity [3] was “Active”. The Activity [4] was “Active”, the Activity [5] was “Active” and the Activity [6] was “Active”.
Cc1ccc2c(c1)NC(CO)CO2 (stereo unspecified) was tested, and the Activity [7] was “inactive”, the Activity [3] was “Active” and the Activity [4] was “Active”. For the same compound, the Activity [5] was “Active” and the Activity [6] was “Active”.
